{"data": "Measurements collected from several papers", "target": "Serine/threonine-protein kinase 4 (STK4, Homo sapiens, UniProt Q13043)", "One construct used (Q13043 1-487)": "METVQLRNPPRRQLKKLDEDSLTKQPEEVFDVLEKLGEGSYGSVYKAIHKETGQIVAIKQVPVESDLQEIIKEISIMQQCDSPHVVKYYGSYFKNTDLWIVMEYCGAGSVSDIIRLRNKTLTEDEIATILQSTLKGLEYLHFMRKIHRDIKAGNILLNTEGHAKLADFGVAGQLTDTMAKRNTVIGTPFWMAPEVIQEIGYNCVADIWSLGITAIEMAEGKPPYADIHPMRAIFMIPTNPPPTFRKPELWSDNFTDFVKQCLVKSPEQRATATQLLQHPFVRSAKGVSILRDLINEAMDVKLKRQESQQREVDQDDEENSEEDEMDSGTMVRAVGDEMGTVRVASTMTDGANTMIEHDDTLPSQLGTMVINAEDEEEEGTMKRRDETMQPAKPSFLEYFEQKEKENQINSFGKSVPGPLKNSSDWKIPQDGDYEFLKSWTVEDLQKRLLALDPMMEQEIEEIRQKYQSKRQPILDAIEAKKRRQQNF", "note": "Compare with care: the assays were run in different laboratories."}
{"Structure (SMILES)": "CC1CCCN1c1nccc(-c2cnn3ncccc23)n1 (centres unmarked)", "effect on": "binding", "concentration": "1 µM", "remaining binding [%]": 98}
{"Structure (SMILES)": "Cc1cnc(Nc2ccc(C(=O)N3CCC(N4CCCC4)CC3)cc2)nc1-c1cc2ccccc2s1", "effect on": "binding", "method": "competition with immobilised ligand", "concentration": "1 µM", "remaining binding [%]": 100}
{"Structure (SMILES)": "CCC(=O)N[C@H]1CC[C@@H](C(=O)N(C)c2ccc(-c3nc4ccccc4o3)cc2)C1", "effect on": "cell-free assay", "method": "competition with immobilised ligand", "concentration": "1 µM", "remaining binding [%]": 100}
{"Structure (SMILES)": "CN(CCCC(F)(F)F)c1nccc(-c2cnn3ncccc23)n1", "effect on": "binding", "concentration": "1 µM", "remaining binding [%]": 89}
{"Structure (SMILES)": "COc1cccc(CNC(=O)c2nc3scc(COCc4ccc(C(=O)O)cc4)c3c(=O)[nH]2)c1", "effect on": "cell-free assay", "method": "competition with immobilised ligand", "concentration": "1 µM", "remaining binding [%]": 75}
{"Structure (SMILES)": "COc1cnc(Nc2cccc(S(N)(=O)=O)c2)nc1N1CCN(c2ccccc2)CC1", "effect on": "binding", "method": "competition with immobilised ligand", "concentration": "1 µM", "remaining binding [%]": 100}
{"Structure (SMILES)": "Cc1c[nH]c2nccc(Oc3c(F)cc(Nc4cc(Cl)nc(N)n4)cc3F)c12", "effect on": "cell-free assay", "method": "competition with immobilised ligand", "concentration": "0.1 µM", "remaining binding [%]": 100}
{"Structure (SMILES)": "CNC(=O)[C@@H]1CC[C@@H](n2c(-c3ccc4cnccc4c3)nc3ccc(C(=O)NCc4cccc(C(N)=O)c4)cc32)C1", "effect on": "binding", "method": "competition with immobilised ligand", "concentration": "1 µM", "remaining binding [%]": 81}
{"Structure (SMILES)": "CSc1cccnc1N1CCN(Cc2nc3ccccc3[nH]2)CC1", "effect on": "cell-free assay", "method": "competition with immobilised ligand", "concentration": "1 µM", "remaining binding [%]": 85}
{"Structure (SMILES)": "O=C(c1ccc(Nc2nccc(-c3cc4ccccc4s3)n2)cc1)N1CCC(N2CCCC2)CC1", "effect on": "binding", "method": "competition with immobilised ligand", "concentration": "1 µM", "remaining binding [%]": 100}
{"Structure (SMILES)": "CN(C)c1nccc(-c2cnc3ncccn23)n1", "effect on": "binding", "concentration": "1 µM", "remaining binding [%]": 88}
{"Structure (SMILES)": "O=C(NCCCN1CCOCC1)c1ccc(Nc2nccc(-c3cc4ccccc4s3)n2)cc1", "effect on": "binding", "method": "competition with immobilised ligand", "concentration": "1 µM", "remaining binding [%]": 100}
{"Structure (SMILES)": "CCCOc1ccc([C@@H]2[C@@H](C(=O)O)[C@H](c3ccc4c(c3)OCO4)CN2CC(=O)Nc2c(CC)cccc2CC)cc1", "effect on": "cell-free assay", "method": "competition with immobilised ligand", "concentration": "1 µM", "remaining binding [%]": 95}
{"Structure (SMILES)": "C[C@@H]1CCN(c2nccc(-c3cnn4ncccc34)n2)C1", "effect on": "binding", "concentration": "1 µM", "remaining binding [%]": 85}
{"Structure (SMILES)": "COc1ncc2cc3ccccc3nc2c1C#N", "effect on": "cell-free assay", "method": "competition with immobilised ligand", "concentration": "5 µM", "remaining binding [%]": 96}
{"Structure (SMILES)": "N[C@@H]1CCN(c2nccc(-c3cnn4ncccc34)n2)C1", "effect on": "binding", "concentration": "1 µM", "remaining binding [%]": 100}
{"Structure (SMILES)": "Cc1c(C(=O)O)cc(-c2ccc(C3CCNCC3)cc2)c2ccc(-c3ccc(C(F)(F)F)cc3)cc12", "effect on": "binding", "method": "competition with immobilised ligand", "concentration": "1 µM", "remaining binding [%]": 95}
{"Structure (SMILES)": "CCN1CCN(Cc2ccc(C(=O)Nc3ccc(C)c(Oc4ccc5c(c4)CC(=O)N5)c3)cc2C(F)(F)F)CC1", "effect on": "binding", "method": "competition with immobilised ligand", "concentration": "1 µM", "remaining binding [%]": 100}
{"Structure (SMILES)": "COc1ccnn2ncc(-c3ccnc(N(C)C)n3)c12", "effect on": "binding", "concentration": "1 µM", "remaining binding [%]": 100}
{"Structure (SMILES)": "O=C(NCC1CCOCC1)c1n[nH]cc1NC(=O)c1c(F)cccc1F", "effect on": "binding", "method": "competition with immobilised ligand", "concentration": "1 µM", "remaining binding [%]": 100}
